“Also recorded” adds a separate entry of the source. Where two headings read alike, the source gives them in different places. Marks after values point to notes of the source that are not given here.
What was measured:
[1] = system: sarcoma; conditions: Phase III sarcoma maintenance study, P = 0.0001, stratified log-rank ref 24; cited from earlier work
[2] = system: Japanese patients with advanced solid tumors; test: Phase I safety and tolerability: DLTs and adverse events; assay type: in vivo; conditions: for DLTs / n/N, No. of patients with DLT/No. of patients at the dose level: Cycle 1
Outline: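 Open-label, single-centre 3+3 escalation, 20 then 40 mg orally (single dose Day 1, then daily 5 days/week from Day 8). DLT window was the first 28-day cycle, counting drug-related Grade 4 neutropenia >5 days, febrile (>38.5°C) Grade 3–4 neutropenia, Grade 4 thrombocytopenia, and Grade 3–4 non-haematologic toxicity with exceptions. Adverse events graded by CTCAE v3.0 over all cycles. Dose intensity <75% excluded from DLT evaluation.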

[3] = Whole blood and plasma pharmacokinetics; assay type: in vivo, Japanese patients
Outline: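 Cycle 1, oral 20 or 40 mg. Whole blood and plasma sampled predose and 0.5–168 h after the Day 1 dose, predose on Days 15, 18, 22 and 23, and predose to 24 h on Day 26; assayed by HPLC-MS/MS. Tmax, Cmax and Ctrough taken by inspection. […] Accumulation (Day 26/Day 1) from a linear mixed effects model on ln values.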

[4] = system: human tumor cell lines; conditions: in vitro ref 8; cited from earlier work
[5] = system: non-Japanese patients with refractory or advanced solid cancer; conditions: cited from earlier work; for Maximum tolerated dose (MTD): non-Japanese patients ref 10–13
[6] = system: metastatic or locally advanced solid tumors; test: Antitumor activity by RECIST version 1.0; assay type: in vivo, Japanese patients
Outline: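 Exploratory tumour assessment by RECIST v1.0 in refractory metastatic or locally advanced solid tumours. Oral 20 or 40 mg: single dose Day 1, washout ≥6 days, then once daily 5 days on/2 days off on Days 8–28 as inpatients. Later 21-day cycles at 5 days a week until progression or unacceptable toxicity.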

[7] = system: mTOR; conditions: in vitro ref 8; cited from earlier work
[8] = All patients (n = 13), all cycles
[9] = all patients (n = 13), all cycles

## CO[C@H]1C[C@@H]2CC[C@@H](C)[C@@](O)(O2)C(=O)C(=O)N2CCCC[C@H]2C(=O)O[C@H]([C@H](C)C[C@@H]2CC[C@@H](OP(C)(C)=O)[C@H](OC)C2)CC(=O)[C@H](C)/C=C(\C)[C@@H](O)[C@@H](OC)C(=O)[C@H](C)C[C@H](C)/C=C/C=C/C=C/1C [ridaforolimus, Ridaforolimus]
[1]
  Hazard ratio for progression-free survival vs placebo: 0.72
[2]; 20 mg (n = 7), all cycles
  Anorexia, drug-related adverse event, Grades 1–2, no. of patients: 2
  Constipation, drug-related adverse event, Grades 1–2, no. of patients: 3
  Fatigue, drug-related adverse event, Grades 1–2, no. of patients: 1
  Hypercholesterolemia, drug-related adverse event, Grades 1–2, no. of patients: 3
  Hyperglycemia, drug-related adverse event, Grades 1–2, no. of patients: 2
  Hypertriglyceridemia, drug-related adverse event, Grades 1–2, no. of patients: 5
  Hypoalbuminemia, drug-related adverse event, Grades 1–2, no. of patients: 2
  Interstitial pneumonitis, drug-related adverse event, Grades 1–2, no. of patients: 1
  Interstitial pneumonitis, drug-related adverse event, Grades 3–4, no. of patients: 0
  Leukopenia, drug-related adverse event, Grades 1–2, no. of patients: 1
  Leukopenia, drug-related adverse event, Grades 3–4, no. of patients: 1
  Neutropenia, drug-related adverse event, Grades 1–2, no. of patients: 1
  Neutropenia, drug-related adverse event, Grades 3–4, no. of patients: 2
  Proteinuria, drug-related adverse event, Grades 1–2, no. of patients: 3
  Stomatitis, drug-related adverse event, Grades 3–4, no. of patients: 1
  Thrombocytopenia, drug-related adverse event, Grades 1–2, no. of patients: 2
[2]; 40 mg (n = 6), all cycles
  Anemia, drug-related adverse event, Grades 1–2, no. of patients: 3
  Anemia, drug-related adverse event, Grades 3–4, no. of patients: 3
  Anorexia, drug-related adverse event, Grades 1–2, no. of patients: 2
  Anorexia, drug-related adverse event, Grades 3–4, no. of patients: 1
  Constipation, drug-related adverse event, Grades 1–2, no. of patients: 1
  Fatigue, drug-related adverse event, Grades 1–2, no. of patients: 3
  Hypercholesterolemia, drug-related adverse event, Grades 1–2, no. of patients: 3
  Hyperglycemia, drug-related adverse event, Grades 1–2, no. of patients: 2
  Hyperglycemia, drug-related adverse event, Grades 3–4, no. of patients: 1
  Hypertriglyceridemia, drug-related adverse event, Grades 1–2, no. of patients: 4
  Hypoalbuminemia, drug-related adverse event, Grades 1–2, no. of patients: 3
  Interstitial pneumonitis, drug-related adverse event, Grades 1–2, no. of patients: 3
  Interstitial pneumonitis, drug-related adverse event, Grades 3–4, no. of patients: 0
  Leukopenia, drug-related adverse event, Grades 1–2, no. of patients: 2
  Loss of body weight, drug-related adverse event, Grades 1–2, no. of patients: 4
  Neutropenia, drug-related adverse event, Grades 1–2, no. of patients: 1
  Proteinuria, drug-related adverse event, Grades 1–2, no. of patients: 3
  Rash, drug-related adverse event, Grades 1–2, no. of patients: 2
  Rash, drug-related adverse event, Grades 3–4, no. of patients: 1
  Stomatitis, drug-related adverse event, Grades 1–2, no. of patients: 6
  Thrombocytopenia, drug-related adverse event, Grades 1–2, no. of patients: 3
[2]; 13 patients
  Median time until the onset of stomatitis: 11 days
  Number of patients who discontinued treatment because of adverse events: Six patients
[2]; 13 patients enrolled
  Number of patients with stomatitis: 13
[2]; 13 patients, 20 and 40 mg
  Number of patients with grade 1 drug-induced interstitial pneumonitis: Four patients
[2]; 20 and 40 mg, first cycle
  Number of patients with dose-limiting toxicities: Two patients
[2]; [8]
  Anemia, drug-related adverse event, Grades 3–4, no. of patients: 4
  Anorexia, drug-related adverse event, Grades 1–2, no. of patients: 4
  Anorexia, drug-related adverse event, Grades 3–4, no. of patients: 1
  Constipation, drug-related adverse event, Grades 1–2, no. of patients: 4
  Fatigue, drug-related adverse event, Grades 1–2, no. of patients: 4
  Hypercholesterolemia, drug-related adverse event, Grades 1–2, no. of patients: 6
  Hyperglycemia, drug-related adverse event, Grades 1–2, no. of patients: 4
  Hyperglycemia, drug-related adverse event, Grades 3–4, no. of patients: 1
  Hypertriglyceridemia, drug-related adverse event, Grades 1–2, no. of patients: 9
  Hypoalbuminemia, drug-related adverse event, Grades 1–2, no. of patients: 5
  Interstitial pneumonitis, drug-related adverse event, Grades 1–2, no. of patients: 4
  Interstitial pneumonitis, drug-related adverse event, Grades 3–4, no. of patients: 0
  Leukopenia, drug-related adverse event, Grades 1–2, no. of patients: 3
  Leukopenia, drug-related adverse event, Grades 3–4, no. of patients: 1
  Loss of body weight, drug-related adverse event, Grades 1–2, no. of patients: 4
  Neutropenia, drug-related adverse event, Grades 1–2, no. of patients: 2
  Neutropenia, drug-related adverse event, Grades 3–4, no. of patients: 2
  Proteinuria, drug-related adverse event, Grades 1–2, no. of patients: 6
  Rash, drug-related adverse event, Grades 3–4, no. of patients: 1
  Stomatitis, drug-related adverse event, Grades 3–4, no. of patients: 1
  Thrombocytopenia, drug-related adverse event, Grades 1–2, no. of patients: 5
[2]; Grade 3 anorexia, 40 mg
  Time to onset of DLT: 23 days
[2]; Grade 3 stomatitis, 20 mg
  Time to onset of DLT: 8 days
[2]; Grade 3 vomiting, 40 mg
  Time to onset of DLT: 23 days
[2]; Level 1, 20 mg
  DLTs: Grade 3 stomatitis
  n/N, No. of patients with DLT/No. of patients at the dose level: 1/6^b
[2]; Level 2, 40 mg
  DLTs: Grade 3 anorexia; also recorded: Grade 3 vomiting
  n/N, No. of patients with DLT/No. of patients at the dose level: 1/6
[2]; [9]
  Incidence of hypercholesterolemia related to treatment: 46.2%
  Incidence of hypertriglyceridemia related to treatment: 69.2%
  Incidence of leucopenia: 30.8%
  Incidence of neutropenia: 30.8%
  Incidence of proteinuria related to treatment: 46.2%
  Incidence of skin rash related to treatment: 61.5%
  Incidence of stomatitis related to treatment: 100%
  Incidence of thrombocytopenia: 38.5%
[2]; dose level 2 (40 mg)
  Patients requiring a dose reduction: None
[2]; eight patients with other cancer types
  Interstitial pneumonitis among patients with other cancer types: three cases occurred among eight patients
[2]; five patients with NSCLC
  Interstitial pneumonitis among NSCLC patients: one of these five NSCLC patients
[2]; four patients
  Time of occurrence of interstitial pneumonitis after the start of treatment: 2–5 months
[2]; oral, once daily 5 days a week
  Tolerability, in words: well tolerated up to a dose of 40 mg
[3]; Day 1, after administration of 20 mg
  Time whole blood concentration was below the quantitation limit (<0.2 ng/mL): 2 to 4 h
[3]; Day 1, after administration of 40 mg
  Time whole blood concentration was below the quantitation limit (<0.2 ng/mL): 1 to 2 h
[3]; once daily, 5 days a week
  Time for mean whole blood C trough to reach steady state: about 1 week
[3]; plasma vs whole blood concentration
  Blood-to-plasma ratio, in words: high blood-to-plasma ratio
[3]; whole blood
  Accumulation from Day 1 to Day 26 (AUC0–24 h, C max, C trough), in words: moderate accumulation
[3]; whole blood, 20 mg
  Accumulation ratio (Day 26/Day 1) AUC0–24 h, geometric mean ratio (90% confidence interval): 1.51 (1.14, 2.01)
  Accumulation ratio (Day 26/Day 1) C max, geometric mean ratio (90% confidence interval): 1.37 (0.959, 1.97)
  Accumulation ratio (Day 26/Day 1) C trough, geometric mean ratio (90% confidence interval): 2.02 (1.61, 2.52)
[3]; whole blood, 40 mg
  Accumulation ratio (Day 26/Day 1) AUC0–24 h, geometric mean ratio (90% confidence interval): 1.44 (1.05, 1.99)
  Accumulation ratio (Day 26/Day 1) C max, geometric mean ratio (90% confidence interval): 1.01 (0.674, 1.50)
  Accumulation ratio (Day 26/Day 1) C trough, geometric mean ratio (90% confidence interval): 1.76 (1.37, 2.25)
[3]; whole blood, Day 1, 20 and 40 mg
  Lag time for systemic absorption: 1 to 4 h
[3]; whole blood, Days 1 and 26
  Time at which C max was reached: approximately 4 h
[4]
  Antiproliferative activity, in words: antiproliferative activity against a broad range of human tumor cell lines
[5]; 40 mg daily, five times a week, non-Japanese patients ref 17
  DLTs: stomatitis and fatigue
[5]; daily regimen
  Maximum tolerated dose (MTD): 10 mg
[5]; once daily, five-times-a-week regimen
  Maximum tolerated dose (MTD): 40 mg
[6]; 13 patients, NSCLC and angiosarcoma
  Number of patients achieving a partial response: Two patients
[6]; 13 patients, one thymic cancer, four soft tissue sarcomas
  Number of patients with stable disease for ≥16 weeks: five patients
[6]; Patient 1, Osteosarcoma, 20 mg
  Duration of stable disease: 3.7 weeks
[6]; Patient 3, Thymic cancer, 20 mg
  Duration of stable disease: 16.3 weeks
[6]; Patient 5, Liposarcoma, 20 mg
  Duration of stable disease: 16.1 weeks
[6]; Patient 6, NSCLC (adenocarcinoma), 20 mg
  Duration of stable disease: 4.0 weeks
[6]; Patient 7, NSCLC (adenocarcinoma), 20 mg
  Duration of stable disease: 4.0 weeks
[6]; Patient 8, Osteosarcoma, 40 mg
  Duration of stable disease: 4.0 weeks
[6]; Patient 9, Liposarcoma, 40 mg
  Duration of stable disease: 17.3 weeks
[6]; Patient 10, Leiomyosarcoma, 40 mg
  Duration of stable disease: 16.3 weeks
[6]; Patient 11, Leiomyosarcoma, 40 mg
  Duration of stable disease: 17.1 weeks
[6]; Patient 13, Day 28, baseline 42 mm
  Longest tumor diameter on CT: 21 mm
[6]; both patients with partial response
  Time until the response: 28 days
[7]
  Effect on mTOR activity, in words: inhibited mTOR activity

Reference: paper PMC3313018 (Cancer Chemotherapy and Pharmacology, 2011)
